This is a sample that favours compounds with a hit; in the whole collection about 2.9% have one here.
TRPC4 inh = inhibitors of mouse TRPC4 channel, primary screen, Fluo4 calcium, HEK293 TRPC4beta/mu-opioid cells | DAMGO-evoked Fluo4 calcium flux; stronger effect = lower value | 300,000 compounds, 0.39% hits | Short transient receptor potential channel 4 (Mus musculus), Q9QUQ5 | B-score at 10 µM;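 active = B-score over 3 SD under the library average, no early fluorescence shift, positive overall ratio signal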
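System: stable TRPC4beta/mu-opioid receptor HEK293 cells; Dosing: single-point compound dosing; Measured by: Fluo4 Ca2+ flux fluorescence; Read-out basis: per-well B score of integrated baseline-normalized Fluo4 ratio.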
TRPC6 activator = mouse TRPC6 channel activators, primary screen, cell-based, HEK293, membrane potential dye; HEK293-TRPC6 membrane potential dye fluorescence; stronger effect = higher value; B-score at 10 µM; 310,000 compounds, 0.13% hits; Short transient receptor potential channel 6 (Mus musculus), Q61143;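 active = B-score of the integrated fluorescence ratio above library mean plus 3 SD, and starting fluorescence ratio within library mean plus 5 SD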;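 note: higher score means more depolarization so channel activation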
TRPC4 act = activators of mouse TRPC4 channel, primary screen, Fluo4 calcium, HEK293 TRPC4beta/mu-opioid cells. Short transient receptor potential channel 4 (Mus musculus), Q9QUQ5. Fluo4 calcium fluorescence; stronger effect = higher value. B-score at 10 µM. 310,000 compounds, 0.49% hits. AID 2237, 2010;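 active = B-score above 5 SD of library B-scores, and initial fluorescence ratio not above library mean plus 5 SD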;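 note: positive B-score marks a calcium rise read as TRPC4 activation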
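Material: HEK293 stable line with TRPC4beta plus mu-opioid receptor; technique: Fluo4 calcium-sensitive dye fluorescence, kinetic, 1 Hz baseline; timing: Fluo4 dye loading 45 min at room temperature, 110 s recording; controls: assay buffer as low control, maximal DAMGO as high control; read-out: integrated baseline-normalised fluorescence ratio, converted to per-well B score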
TRPC6 inhibitor = mouse TRPC6 channel inhibitors, primary screen, cell-based, HEK293, membrane potential dye | Short transient receptor potential channel 6 (Mus musculus), Q61143 | 310,000 compounds, 1.1% hits | B-score at 10 µM | ACh-evoked depolarization; stronger effect = lower value;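 active = B-score under library mean minus 3 SD, initial fluorescence not abnormally high, positive integrated signal ratio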;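 note: B-score derived from integrated fluorescence ratio over the kinetic read; more negative B-score means stronger inhibition of depolarization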
TRPC4 PAM = positive allosteric modulators of TRPC4, primary screen, cell-based, mouse TRPC4beta, HEK293 mu-opioid, Fluo-4 calcium; Short transient receptor potential channel 4 (Mus musculus), Q9QUQ5; DAMGO EC20, Fluo-4 Ca2+ flux; stronger effect = higher value; B-score at 10 µM; 310,000 compounds, 0.42% hits;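 active = B-score of calcium response area above 5 SD of library B-scores, with initial fluorescence ratio within 5 SD of library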
Kir21 inh = inhibitors of mouse Kir2.1 inward-rectifier potassium channel; AID 1672, 2009; Inward rectifier potassium channel 2 (Mus musculus), P35561; 310,000 compounds, 0.85% hits; HEK293-Kir2.1, FluxOR thallium flux fluorescence; stronger effect = lower value; B-score at 10 µM;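 active = fluorescence ratio B-score at or below minus 3 SD of library scores, with starting-brightness B-score within 2 SD, cut at about -4.2 in these data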;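 note: channel flux triggered by added potassium and thallium sulfate stimulus; B-score of peak minus minimum fluorescence over baseline after thallium stimulus; more negative B-score means stronger Kir2.1 block with less thallium influx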
hERG inh = hERG channel inhibition, counter-screen for Kir2.1 inhibitor project, cell-based, thallium flux; shares compounds with Kir21 inh; hERG-expressing cells; inhibition, % at 10 µM; 320 compounds, 20% hits;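 note: host cells are CHO cells stably expressing hERG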
Target sequence (Q12809 whole entry, looked up): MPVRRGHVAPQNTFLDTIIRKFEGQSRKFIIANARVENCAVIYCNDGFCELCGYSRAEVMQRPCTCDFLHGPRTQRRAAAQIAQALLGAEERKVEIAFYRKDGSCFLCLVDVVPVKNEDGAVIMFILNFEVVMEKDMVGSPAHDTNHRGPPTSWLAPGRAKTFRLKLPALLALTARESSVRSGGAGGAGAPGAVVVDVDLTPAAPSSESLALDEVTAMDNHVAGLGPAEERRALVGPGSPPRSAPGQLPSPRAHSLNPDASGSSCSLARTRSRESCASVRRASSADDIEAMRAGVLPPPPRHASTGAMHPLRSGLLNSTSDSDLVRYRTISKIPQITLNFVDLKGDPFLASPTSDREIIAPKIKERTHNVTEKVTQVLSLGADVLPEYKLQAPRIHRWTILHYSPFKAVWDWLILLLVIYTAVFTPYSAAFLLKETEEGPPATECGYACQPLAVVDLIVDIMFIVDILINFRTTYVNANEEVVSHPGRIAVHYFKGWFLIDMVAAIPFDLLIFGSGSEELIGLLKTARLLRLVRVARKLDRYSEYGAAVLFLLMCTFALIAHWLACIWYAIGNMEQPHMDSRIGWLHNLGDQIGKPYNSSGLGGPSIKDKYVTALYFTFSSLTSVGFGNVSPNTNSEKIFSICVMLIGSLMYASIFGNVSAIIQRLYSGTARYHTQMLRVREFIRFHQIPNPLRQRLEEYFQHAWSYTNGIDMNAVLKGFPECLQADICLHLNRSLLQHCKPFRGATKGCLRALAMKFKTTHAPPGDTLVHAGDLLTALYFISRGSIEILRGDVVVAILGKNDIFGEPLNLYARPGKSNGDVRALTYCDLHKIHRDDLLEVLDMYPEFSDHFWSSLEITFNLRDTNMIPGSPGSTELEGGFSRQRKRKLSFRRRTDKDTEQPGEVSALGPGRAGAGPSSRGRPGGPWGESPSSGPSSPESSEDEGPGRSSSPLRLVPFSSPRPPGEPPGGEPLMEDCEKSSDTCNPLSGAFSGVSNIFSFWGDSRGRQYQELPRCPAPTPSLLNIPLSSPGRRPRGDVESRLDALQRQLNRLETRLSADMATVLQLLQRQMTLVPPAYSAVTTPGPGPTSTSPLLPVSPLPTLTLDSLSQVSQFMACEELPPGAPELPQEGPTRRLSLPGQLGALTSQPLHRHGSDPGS
KCNK9 inh = KCNK9 channel inhibition, selectivity assay for Kir2.1 inhibitor project, cell-based | shares compounds with Kir21 inh | KCNK9-expressing cells, ion flux inhibition | inhibition, % at 10 µM | 320 compounds, 5% hits | AID 2329, 2010
Kir21 ephys inh = mouse Kir2.1 channel blockers, Kir2.1 inhibitor project, cell-based, secondary, automated electrophysiology; shares compounds with Kir21 inh; Kir2.1 cells, automated patch-clamp current inhibition; inhibition, % at 25 µM; AID 463252, 2010; 320 compounds, 71% hits
Each line names hits and unclear results; the compound was inactive in the other large screens (follow-up assays come after a bar, where shown). Unless noted, the rule behind the calls is not given here.

O=C(NCc1ccccc1Cl)c1ccc(NC2=NC3CS(=O)(=O)CC3S2)cc1 (centres undefined)	none
Cc1cc(C)c(S(=O)(=O)N2CCN(S(=O)(=O)N3CCC(C)CC3)CC2)c(C)c1	none
CCn1c2ccccc2c2nnc(SCc3ccccc3)nc21	none
CC(C)(C)OC(=O)NCCc1nnc(SCc2ccc(Cl)cc2Cl)o1	Kir21 inh -8.9 | hERG inh inactive | KCNK9 inh inactive | Kir21 ephys inh 48%
Cc1cc(C)c(C)c(S(=O)(=O)NCC(=O)Nc2ccccc2F)c1C	Kir21 inh -6.9 | hERG inh inactive | KCNK9 inh inactive | Kir21 ephys inh inactive
CC(=O)N1CCN(C(=O)c2ccc(S(=O)(=O)Nc3cccc(C(F)(F)F)c3)cc2)CC1	none | hERG inh inactive | KCNK9 inh inactive | Kir21 ephys inh inactive
CC(C)(CO)CNC(=O)c1ccc2nc(Cc3cccc(Cl)c3)oc2c1	none
Cc1c(C(=O)c2ccc(Cl)c(Cl)c2)cnc2cc3c(cc12)OCO3	none
CSc1ccc(CN2CCC(CO)(CCOc3ccccc3)CC2)cc1	Kir21 inh -5.8 | hERG inh 73% | KCNK9 inh inactive | Kir21 ephys inh 7.3%
Cc1cc(Cl)cc(Br)c1OCCCNCC(C)O (centres undefined)	Kir21 inh -9.3 | hERG inh inactive | KCNK9 inh inactive | Kir21 ephys inh 39%
COc1cc2c(c(OC)c1OC)-c1c(cc3c(c1OC)OCO3)[C@@H](OC(C)=O)[C@H](C)[C@H](C)C2	none
Cc1oc(-c2ccccc2)nc1Cn1cccc1C1=NC(c2ccccc2)CO1 (centres undefined)	none
COc1cccc(-n2nc(C(C)=O)c(C#N)c2-c2ccco2)c1	none
COc1ccc(Nc2nc(NCc3ccco3)nc(N)c2[N+](=O)[O-])cc1	none
O=C(COC(=O)C1(c2cccc(F)c2)CCCC1)NCc1cccs1	Kir21 inh -5.27
Cc1ccc(CN2C(=O)CSc3ccc(C(=O)NCCN4CCOCC4)cc32)cc1	none
Cc1ccc(C(=O)N2CCCC(C(=O)c3ccc(Cl)cc3C)C2)cn1 (centres undefined)	none
CC(/C=C/c1cccs1)=C\C(=O)O	none
C=CCn1c(SCC(=O)Nc2ccc(OC)cc2)nc2c([nH]c3ccccc32)c1=O	none
CCOC(=O)c1cnc2c(CC)cccc2c1NCCN1CCOCC1	none
COc1cccc(N2CCN(C(=O)CCc3nnc4ccc(N5CCOCC5)nn34)CC2)c1	none
O=C(Oc1ccc(C(=S)N2CCOCC2)cc1)c1ccccc1F	Kir21 inh -7.6 | hERG inh inactive | KCNK9 inh inactive | Kir21 ephys inh inactive
Cc1ccc(S(=O)(=O)Nc2cccc(C(=O)NCC(c3ccco3)N(C)C)c2)cc1F (centres undefined)	none
CC1CCCCN1S(=O)(=O)c1ccccc1[N+](=O)[O-] (centres undefined)	none
CC(C)N(Cc1ccccc1)S(=O)(=O)c1ccc(Cl)nc1	Kir21 inh -6.9 | hERG inh inactive | KCNK9 inh inactive | Kir21 ephys inh 33%
Cc1ccc(Nc2ncc3c(n2)CC(C)(C)CC3=O)cc1	TRPC4 PAM 18
CC(C)c1ccc(C(C)NCCS(=O)(=O)c2ccc(Cl)cc2)cc1 (centres undefined)	Kir21 inh -8 | hERG inh inactive | KCNK9 inh inactive | Kir21 ephys inh 5.1%
Clc1ccc(-c2cc(C3CCNCC3)[nH]n2)cc1	Kir21 inh -8.9 | hERG inh inactive | KCNK9 inh inactive | Kir21 ephys inh inactive
CSc1ccc(C(=O)NCC(c2ccco2)N(C)C)cc1[N+](=O)[O-] (centres undefined)	TRPC4 act 293
Cc1ccc(C)c(NC(=S)NC(C)C(c2ccccc2)N2CCN(C)CC2)c1 (centres undefined)	none
O=C(Cc1ccc([N+](=O)[O-])cc1)Nc1ccc2c(c1)OCO2	none
COc1ccc(-n2cccc2C=O)cc1	none
O=C(NCCCN1CCOCC1)c1ccc(CSc2ccc(Cl)cc2)cc1	Kir21 inh -7.8 | hERG inh 46% | KCNK9 inh inactive | Kir21 ephys inh 21%
S=C(NCC1CCCO1)N1CCN(c2nc(-c3ccc(Cl)cc3)cs2)CC1 (centres undefined)	none | hERG inh inactive | KCNK9 inh inactive | Kir21 ephys inh inactive
CC(C)CCC(CCNCc1ccccn1)c1ccc(Cl)cc1 (centres undefined)	Kir21 inh -6.7 | hERG inh 70% | KCNK9 inh inactive | Kir21 ephys inh inactive
COc1cc(CCC(=O)OCC(=O)NCc2ccc(Cl)cc2)cc(OC)c1OC	Kir21 inh -4.39
COc1cc(CNCc2ccccn2)ccc1OCc1ccc(Cl)cc1Cl	Kir21 inh -6 | hERG inh 65% | KCNK9 inh inactive | Kir21 ephys inh 34%
CC(C)CC(=O)Nc1ccc(C(=O)CN2CCN(c3ccc(O)cc3)CC2)cc1	none
CN(C)CCCOc1ccc(C(C)(C)c2ccccc2)cc1	Kir21 inh -6.6 | hERG inh inactive | KCNK9 inh inactive | Kir21 ephys inh 39%
CCOC(=O)c1c(C)[nH]c(C)c1S(=O)(=O)NC(CC)CN1CCOCC1 (centres undefined)	none
COc1cc(CNCc2ccc(Br)cc2)cc(OC)c1	Kir21 inh -7.5 | hERG inh inactive | KCNK9 inh inactive | Kir21 ephys inh 72%
CCOc1cc(/C=C(\C#N)C(=O)Nc2cccc(C(=O)O)c2)cc(Br)c1OC(=O)c1ccc(OC)cc1	TRPC4 PAM 22, Kir21 inh -5.3

Bioassay records deposited in PubChem BioAssay by Johns Hopkins Ion Channel Center.
